Here are results for six compounds from ChEMBL document CHEMBL1141385, “Lignans from Dysosma versipellis with inhibitory effects on prostate cancer cell lines” (J Nat Prod, 2007).

One assay concerns LNCaP. Description: Cytotoxicity against androgen sensitive human LNCaP cells. It counts as cell-based. The method in brief: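 LNCaP (androgen-sensitive human prostate cancer) cells kept as monolayers in DMEM with 10% FBS, 2 mM L-glutamine, penicillin/streptomycin, 5% CO2. Seeded at 5000 cells/well, attached overnight, then exposed to compounds or DMSO vehicle for 48 h. MTS added for 2–4 h at 37 °C; formazan absorbance read at 490 nm. At least three experiments, each in triplicate.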

In a further assay the test system is PC-3. Description: Cytotoxicity against androgen-independent human PC3 cells. It counts as cell-based. The method in brief:
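PC-3 (androgen-independent human prostate cancer) cells kept as monolayers in DMEM with 10% FBS, 2 mM L-glutamine, penicillin/streptomycin, 5% CO2. Plated at 3000 cells/well and left to attach overnight. Treated with compounds or DMSO vehicle for 48 h. Viability read by MTS (2–4 h, 37 °C) as absorbance at 490 nm. Run at least three times in triplicate.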

Take `COc1cc([C@@H]2c3cc4c(cc3[C@H](O)[C@H]3COC(=O)[C@H]23)OCO4)cc(OC)c1O`: the IC50 with LNCaP was determined as 56 nM; in the assay with PC-3, 82 nM.

As to `COc1cc([C@@H]2c3cc4c(cc3C[C@H]3COC(=O)[C@@H]32)OCO4)cc(OC)c1O` [4'-DEMETHYLDEOXYPODOPHYLLOTOXIN], the figures for the IC50 in the assay on LNCaP and in the assay on PC-3 were 150 nM and 140 nM, respectively.

Consider `COc1cc([C@@H]2c3cc4c(cc3[C@H](O)[C@H]3COC(=O)[C@H]23)OCO4)cc(OC)c1OC` [PODOFILOX], for which the IC50 was found to be 31 nM in the assay with LNCaP and 34 nM with PC-3.

As for `COc1cc2c(O)c3c(c(-c4ccc5c(c4)OCO5)c2cc1OC)C(=O)OC3` [DIPHYLLIN], the 50% inhibitory concentration (IC50) in the assay on LNCaP was 11500 nM; in the assay on PC-3 it was 7200 nM.

On to `COc1cc([C@@H]2c3cc4c(cc3C[C@H]3COC(=O)[C@@H]32)OCO4)cc(OC)c1OC` [DESOXYPODOPHYLLOTOXIN], for which the IC50 with LNCaP was found to be 30 nM; in the assay with PC-3, 32 nM.

As for `COc1cc(O)cc([C@@H](O)[C@@H]2CO[C@@H](c3ccc(O)c(OC)c3)[C@@H]2CO)c1` [DYSOSMAROL], the IC50 in the assay on LNCaP and in the assay with PC-3 was 16000 nM in each case.
